Tests used:
Assay type in all cases: functional
HL-60(TB) = test: Growth inhibition of human HL-60(TB) cells at 10 uM after 48 hrs by coulter counter analysis; conditions: HL-60, 48 h, read-out: GI
Method in brief: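 Cells grown in RPMI 1640 with 10% FBS. Compound was dissolved in DMSO and diluted in PBS (under 1% DMSO final), then added in duplicate wells to culture at 6 × 10⁴ cells/ml. PBS/DMSO vehicle controls were included. Incubated at 37 °C, humidified 5% CO₂, for 48 h. Cells were diluted 10-fold in saline and Coulter-counted. Single-dose NCI-60 screen, read as percent growth inhibition.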

MOLT-4 = test: Growth inhibition of human MOLT4 cells at 10 uM after 48 hrs by coulter counter analysis; conditions: MOLT-4, 48 h, read-out: GI
Method in brief: (§1)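 Single-dose NCI 60-line panel screen of test compounds. Cells grown in RPMI 1640 with 10% FBS. Compounds dissolved in DMSO, then diluted in phosphate buffer saline (final DMSO below 1%). Wells run in duplicate at 6 × 10⁴ cells/ml. Controls held PBS and DMSO at matching dilutions. Incubation 48 h at 37 °C under humidified 5% CO2. Cells diluted tenfold in saline and counted by Coulter counter. Percent growth inhibition taken from mean-graph of treated-cell growth.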

SR = test: Growth inhibition of human SR cells at 10 uM after 48 hrs by coulter counter analysis; conditions: read-out: GI
Method in brief: (§2)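 Single-dose screen in the NCI 60 cell line panel. Cells grown in RPMI 1640 with 10% FBS. Compounds dissolved in DMSO and diluted in phosphate buffered saline, final DMSO under 1%. Duplicate wells seeded from culture at 6 × 10⁴ cells/ml. Incubated 48 h at 37 °C, humidified, 5% CO2. Cells diluted tenfold in saline and Coulter-counted. Percent growth inhibition computed against PBS/DMSO controls.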

EKVX = test: Growth inhibition of human EKVX cells at 10 uM after 48 hrs by coulter counter analysis; conditions: read-out: GI; method in brief: as §1
HOP-92 = test: Growth inhibition of human HOP92 cells at 10 uM after 48 hrs by coulter counter analysis; conditions: HOP-92, 48 h, read-out: GI; method in brief: as §1
NCI-H23 = test: Growth inhibition of human NCI-H23 cells at 10 uM after 48 hrs by coulter counter analysis; conditions: NCI-H23, 48 h, read-out: GI; method in brief: as §1
NCI-H322M = test: Growth inhibition of human NCI-H322M cells at 10 uM after 48 hrs by coulter counter analysis; conditions: read-out: GI; method in brief: as §1
NCI-H460 = test: Growth inhibition of human NCI-H460 cells at 10 uM after 48 hrs by coulter counter analysis; conditions: NCI-H460, 48 h, read-out: GI; method in brief: as §1
COLO 205 = test: Growth inhibition of human COLO205 cells at 10 uM after 48 hrs by coulter counter analysis; conditions: COLO 205, 48 h, read-out: GI; method in brief: as §1
HCC 2998 = test: Growth inhibition of human HCC2998 cells at 10 uM after 48 hrs by coulter counter analysis; conditions: HCC 2998, 48 h, read-out: GI; method in brief: as §1
HCT-116 = test: Growth inhibition of human HCT116 cells at 10 uM after 48 hrs by coulter counter analysis; conditions: HCT-116, 48 h, read-out: GI; method in brief: as §1
KM12 = test: Growth inhibition of human KM12 cells at 10 uM after 48 hrs by coulter counter analysis; conditions: KM12, 48 h, read-out: GI; method in brief: as §1
SF-539 = test: Growth inhibition of human SF539 cells at 10 uM after 48 hrs by coulter counter analysis; conditions: SF-539, 48 h, read-out: GI; method in brief: as §1
SNB-19 = test: Growth inhibition of human SNB19 cells at 10 uM after 48 hrs by coulter counter analysis; conditions: SNB-19, 48 h, read-out: GI; method in brief: as §1
SNB-75 = test: Growth inhibition of human SNB75 cells at 10 uM after 48 hrs by coulter counter analysis; conditions: SNB-75, 48 h, read-out: GI; method in brief: as §2
LOX IMVI = test: Growth inhibition of human LOXIMVI cells at 10 uM after 48 hrs by coulter counter analysis; conditions: read-out: GI; method in brief: as §1
Malme-3M = test: Growth inhibition of human MALME-3M cells at 10 uM after 48 hrs by coulter counter analysis; conditions: read-out: GI; method in brief: as §1
M14 = test: Growth inhibition of human M14 cells at 10 uM after 48 hrs by coulter counter analysis; conditions: M14, 48 h, read-out: GI; method in brief: as §1
MDA-MB-435 = test: Growth inhibition of human MDA-MB-435 cells at 10 uM after 48 hrs by coulter counter analysis; conditions: MDA-MB-435, 48 h, read-out: GI; method in brief: as §1
SK-MEL-2 = test: Growth inhibition of human SK-MEL-2 cells at 10 uM after 48 hrs by coulter counter analysis; conditions: SK-MEL-2, 48 h, read-out: GI; method in brief: as §1
SK-MEL-28 = test: Growth inhibition of human SK-MEL-28 cells at 10 uM after 48 hrs by coulter counter analysis; conditions: SK-MEL-28, 48 h, read-out: GI; method in brief: as §1
IGROV-1 = test: Growth inhibition of human IGROV1 cells at 10 uM after 48 hrs by coulter counter analysis; conditions: IGROV-1, 48 h, read-out: GI; method in brief: as §1
OVCAR-3 = test: Growth inhibition of human OVCAR3 cells at 10 uM after 48 hrs by coulter counter analysis; conditions: OVCAR-3, 48 h, read-out: GI; method in brief: as §1
OVCAR-8 = test: Growth inhibition of human OVCAR8 cells at 10 uM after 48 hrs by coulter counter analysis; conditions: OVCAR-8, 48 h, read-out: GI; method in brief: as §1
786-0 = test: Growth inhibition of human 786-0 cells at 10 uM after 48 hrs by coulter counter analysis; conditions: 786-0, 48 h, read-out: GI; method in brief: as §1
ACHN = test: Growth inhibition of human ACHN cells at 10 uM after 48 hrs by coulter counter analysis; conditions: read-out: GI; method in brief: as §1
CAKI-1 = test: Growth inhibition of human Caki1 cells at 10 uM after 48 hrs by coulter counter analysis; conditions: CAKI-1, 48 h, read-out: GI; method in brief: as §1
SN12C = test: Growth inhibition of human SN12C cells at 10 uM after 48 hrs by coulter counter analysis; conditions: read-out: GI; method in brief: as §1
PC-3 = test: Growth inhibition of human PC3 cells at 10 uM after 48 hrs by coulter counter analysis; conditions: PC-3, 48 h, read-out: GI; method in brief: as §1
MCF7 = test: Growth inhibition of human MCF7 cells at 10 uM after 48 hrs by coulter counter analysis; conditions: MCF7, 48 h, read-out: GI; method in brief: as §1
BT-549 = test: Growth inhibition of human BT549 cells at 10 uM after 48 hrs by coulter counter analysis; conditions: BT-549, 48 h, read-out: GI; method in brief: as §1
T47D = test: Growth inhibition of human T47D cells at 10 uM after 48 hrs by coulter counter analysis; conditions: read-out: GI; method in brief: as §2
MDA-MB-468 = test: Growth inhibition of human MDA-MB-468 cells at 10 uM after 48 hrs by coulter counter analysis; conditions: MDA-MB-468, 48 h, read-out: GI; method in brief: as §1
CCRF-CEM = test: Growth inhibition of human CCRF-CEM cells at 10 uM after 48 hrs by coulter counter analysis; conditions: read-out: GI; method in brief: as §1

SMILES | inhibition of growth at 10 µM (HL-60(TB)) [%] | inhibition of growth at 10 µM (MOLT-4) [%] | inhibition of growth at 10 µM (SR) [%] | inhibition of growth at 10 µM (EKVX) [%] | inhibition of growth at 10 µM (NCI-H23) [%] | inhibition of growth at 10 µM (NCI-H322M) [%] | inhibition of growth at 10 µM (NCI-H460) [%] | inhibition of growth at 10 µM (COLO 205) [%] | inhibition of growth at 10 µM (HCC 2998) [%] | inhibition of growth at 10 µM (HCT-116) [%] | inhibition of growth at 10 µM (KM12) [%] | inhibition of growth at 10 µM (SF-539) [%] | inhibition of growth at 10 µM (SNB-19) [%] | inhibition of growth at 10 µM (SNB-75) [%] | inhibition of growth at 10 µM (LOX IMVI) [%] | inhibition of growth at 10 µM (Malme-3M) [%] | inhibition of growth at 10 µM (M14) [%] | inhibition of growth at 10 µM (MDA-MB-435) [%] | inhibition of growth at 10 µM (SK-MEL-2) [%] | inhibition of growth at 10 µM (SK-MEL-28) [%] | also measured
Cc1cnc(NC(=O)CCN2CCN(c3ccccc3)CC2)s1 | < 10 | < 10 | 14.3 | 11.4 | < 10 | < 10 | < 10 | < 10 | < 10 | < 10 | < 10 | < 10 | < 10 | < 10 | < 10 | < 10 | < 10 | < 10 | < 10 | < 10 | inhibition of growth at 10 µM (HOP-92): < 10%; inhibition of growth at 10 µM (IGROV-1): < 10%; inhibition of growth at 10 µM (OVCAR-3): < 10%; inhibition of growth at 10 µM (OVCAR-8): < 10%; inhibition of growth at 10 µM (786-0): < 10%; inhibition of growth at 10 µM (ACHN): < 10%; inhibition of growth at 10 µM (CAKI-1): < 10%; inhibition of growth at 10 µM (SN12C): < 10%; inhibition of growth at 10 µM (PC-3): < 10%; inhibition of growth at 10 µM (MCF7): < 10%; inhibition of growth at 10 µM (BT-549): < 10%; inhibition of growth at 10 µM (T47D): < 10%; inhibition of growth at 10 µM (MDA-MB-468): < 10%
CCOC(=O)c1sc(NC(=O)CN(C)C)nc1C | < 10 | < 10 | < 10 | < 10 | < 10 | < 10 | < 10 | < 10 | < 10 | < 10 | < 10 | < 10 | < 10 | < 10 | < 10 | < 10 | < 10 | < 10 | < 10 | < 10 | inhibition of growth at 10 µM (HOP-92): < 10%; inhibition of growth at 10 µM (IGROV-1): < 10%; inhibition of growth at 10 µM (OVCAR-3): < 10%; inhibition of growth at 10 µM (OVCAR-8): < 10%; inhibition of growth at 10 µM (786-0): < 10%; inhibition of growth at 10 µM (ACHN): < 10%; inhibition of growth at 10 µM (CAKI-1): < 10%; inhibition of growth at 10 µM (SN12C): < 10%; inhibition of growth at 10 µM (PC-3): < 10%; inhibition of growth at 10 µM (MCF7): < 10%; inhibition of growth at 10 µM (BT-549): < 10%; inhibition of growth at 10 µM (T47D): < 10%; inhibition of growth at 10 µM (MDA-MB-468): < 10%
O=C(CCCl)Nc1nc(-c2ccccc2)cs1 | 17.9 | 40.7 | 65.4 | 24.1 | 34.7 | 29.2 | 63.6 | 55.6 | 15.8 | 78.3 | 52.6 | 81.5 | 29.3 | 60.6 | 47.8 | 68.2 | 52.7 | 68.2 | 71.2 | 19.4 | inhibition of growth at 10 µM (IGROV-1): 50%; inhibition of growth at 10 µM (OVCAR-3): 98%; inhibition of growth at 10 µM (OVCAR-8): 56.1%; inhibition of growth at 10 µM (786-0): 36.7%; inhibition of growth at 10 µM (ACHN): 50.7%; inhibition of growth at 10 µM (CAKI-1): 69.3%; inhibition of growth at 10 µM (SN12C): 57.2%; inhibition of growth at 10 µM (PC-3): 57.9%; inhibition of growth at 10 µM (MCF7): 75.9%; inhibition of growth at 10 µM (BT-549): 74.5%; inhibition of growth at 10 µM (T47D): 55.2%; inhibition of growth at 10 µM (CCRF-CEM): 92.7%
